Reference: ChEMBL document CHEMBL1134409, “Design, synthesis, and discovery of a novel CCR1 antagonist” (J Med Chem, 2001)

Legend:
[1] = biological target: T1, C-C chemokine receptor type 1 (Mus musculus, UniProt P51675); test: Inhibitory activity against [125I]-MIP-1 alpha binding to mouse CCR1 receptors.
T1 sequence (P51675 whole entry): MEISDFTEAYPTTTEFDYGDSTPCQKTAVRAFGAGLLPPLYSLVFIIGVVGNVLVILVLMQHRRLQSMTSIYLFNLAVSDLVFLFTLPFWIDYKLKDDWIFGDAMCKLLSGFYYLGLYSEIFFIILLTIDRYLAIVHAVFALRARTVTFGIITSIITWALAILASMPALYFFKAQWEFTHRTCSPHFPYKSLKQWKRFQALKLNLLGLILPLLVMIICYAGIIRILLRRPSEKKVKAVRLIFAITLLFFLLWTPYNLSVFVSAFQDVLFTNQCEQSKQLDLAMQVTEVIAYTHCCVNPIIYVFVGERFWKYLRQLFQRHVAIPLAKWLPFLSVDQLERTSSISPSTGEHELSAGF
In short: (§1)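 Whole-cell binding. CHO cells transfected with the CCR receptor were detached with PBS(-) containing 2 mM EDTA and resuspended in Krebs-Ringer phosphate buffer with 0.1% BSA and 0.1% glucose. 1 × 10^5 cells were incubated with 50 pM 125I-chemokine plus antagonist for 1 h at 37 °C to reach equilibrium. Nonspecific binding was taken with 100 nM unlabeled chemokine. Ice-cold buffer was then added.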

[2] = biological target: T2, C-C chemokine receptor type 1 (Homo sapiens, UniProt P32246); test: Inhibitory activity against [125I]-MIP-1 alpha binding to human CCR1 receptors.; in short: as §1
T2 sequence (P32246 whole entry): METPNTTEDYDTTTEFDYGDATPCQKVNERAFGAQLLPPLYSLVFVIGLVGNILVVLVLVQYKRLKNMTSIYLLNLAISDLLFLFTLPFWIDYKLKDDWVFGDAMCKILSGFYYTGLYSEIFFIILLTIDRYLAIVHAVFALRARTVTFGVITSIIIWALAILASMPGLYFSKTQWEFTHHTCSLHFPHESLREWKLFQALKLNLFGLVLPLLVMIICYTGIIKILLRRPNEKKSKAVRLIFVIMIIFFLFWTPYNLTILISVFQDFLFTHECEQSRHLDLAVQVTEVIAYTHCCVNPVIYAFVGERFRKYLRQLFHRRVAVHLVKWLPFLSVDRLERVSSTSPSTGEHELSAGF

Compound | IC50 [1] [nM] | IC50 [2] [nM]
CC[N+]1(C/C2=C/CCCCCC2)CCC(NC(=O)C2c3ccccc3Oc3ccccc32)CC1 (centres undefined) | 63 | 2
CCC[N+]1(CC2CCCCCCC2)CCC(NC(=O)C2c3ccccc3Oc3ccccc32)CC1 (centres undefined) | 270 | 3.6
O=C(NC1CCN(CC2CCCCCCC2)CC1)C1c2cc(Cl)ccc2Oc2ccc(Cl)cc21 | > 10000 | > 10000
O=C(NC1CCN(Cc2ccc3ccccc3c2)CC1)C1c2ccccc2Oc2ccccc21 | > 10000 | > 10000
CCC[N+]1(CC2CCCCCCC2)CCC(NC(=O)C2c3cc(Br)ccc3Oc3ccc(Br)cc32)CC1 (centres undefined) | 140 | 3.1
C[N+]1(C/C2=C/CCCCCC2)CCC(NC(=O)C2c3ccccc3Oc3ccccc32)CC1 (centres undefined) | 350 | 2.5
C[N+]1(CC2CCCCCCC2)CCC(NC(=O)C2c3ccccc3Oc3ccccc32)CC1 (centres undefined) | 2100 | 14
O=C(NC1CCN(Cc2ccccc2)CC1)C1c2ccccc2Oc2ccccc21 | > 10000 | > 10000
N#CC(CCCN1CCC(O)(c2ccc(Cl)cc2)CC1)(c1ccccc1)c1ccccc1 [BERLEX COMPOUND] | 5000 | 48
O=C(NC1CCN(CC2CCCCCCC2)CC1)C(O)(c1ccccc1)c1ccccc1 | > 10000 | 1600
O=C(NC1CCN(CC2CCCCCCC2)CC1)c1c2ccccc2cc2ccccc12 | > 10000 | > 10000
O=C(NC1CCN(CC2CCCCCCCCC2)CC1)C1c2ccccc2Oc2ccccc21 | > 10000 | 800
C[N+]1(CC2CCCCCCC2)CCC(NC(=O)C(O)(c2ccccc2)c2ccccc2)CC1 (centres undefined) | > 10000 | 2100
C=CC[N+]1(CC2CCCCCCC2)CCC(NC(=O)C2c3ccccc3Oc3ccccc32)CC1 (centres undefined) | 670 | 9.7
C[N+]1(CC2CCCCCCC2)CCC(NC(=O)C2c3cc(Cl)ccc3Oc3ccc(Cl)cc32)CC1 (centres undefined) | 710 | 17
O=C(NC1CCN(CC2CCCCCCC2)CC1)C1c2cc(Br)ccc2Oc2ccc(Br)cc21 | > 10000 | 5100
CC[N+]1(C/C2=C/CCCCCC2)CCC(NC(=O)C2c3cc(Cl)ccc3Oc3ccc(Cl)cc32)CC1 (stereo in doubt; 2q-2) | 740 | 47
